Holding throughout (assay type): functional
For one assay, the system named is SF-539. Nature of the assay: Growth inhibition of human SF539 cells after 48 hrs by sulforhodamine B assay. The settings on record: SF-539, 48 h; for TGI: read-out: pTGI (converted). Put shortly: (§1)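 NCI 60-human-tumor-cell-line panel, with compounds tested over a 5-log dose range. Values are taken from dose-response curves as log10 molar concentrations: GI50 is 50% net growth inhibition, TGI is total growth inhibition, and LC50 is 50% net cell death.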

Another assay relates to MDA-N. Nature of the assay: Growth inhibition of human MDA-N cells after 48 hrs by sulforhodamine B assay. The settings on record: for CC50: read-out: pLC50 (the source's name) (converted); for TGI: read-out: pTGI (converted).
The next assay concerns HCC 2998. Nature of the assay: Growth inhibition of human HCC2998 cells after 48 hrs by sulforhodamine B assay. Particulars: HCC 2998, 48 h; for TGI: read-out: pTGI (converted). An outline of the steps:
as §1

For `Nc1cc(N)c2nc(-c3ccccc3)c(NCc3ccc(Cl)c(Cl)c3)nc2c1`, in the assay with SF-539, the GI50 was 4.57 µM, the LC50 is 83.2 µM and the TGI was 18.6 µM.

On to `COc1cc(CNc2nc3cc(N)cc(N)c3nc2-c2ccccc2)cc(OC)c1`, for which, in the assay with SF-539, the GI50 is 5.25 µM, the LC50 was 77.6 µM and the TGI was 21.4 µM. Also, in the assay on MDA-N, the concentration for 50% growth inhibition (GI50) is 2.34 µM, the CC50 is > 100 µM and the TGI was 5.25 µM.

As to `Nc1cc(N)c2nc(-c3ccccc3)c(Sc3ccc(Cl)c(Cl)c3)nc2c1`, in the assay on SF-539, the GI50 is 14.5 µM, the LC50 is > 100 µM and the TGI was 41.7 µM.

In the case of `Nc1cc(N)c2nc(-c3ccccc3)c(Oc3ccc(Cl)c(Cl)c3)nc2c1`, in the assay with SF-539, it took 13.5 µM to inhibit growth by half (GI50), the LC50 is 64.6 µM and the TGI was 29.5 µM.

With `Nc1cc(N)c2nc(-c3ccccc3)c(Oc3ccc(F)cc3)nc2c1`, in the assay on SF-539, halving of growth (GI50) required 18.2 µM, the median lethal concentration (LC50) is 70.8 µM and the TGI is 35.5 µM.

For `COc1ccc(Oc2nc3cc(N)cc(N)c3nc2-c2ccccc2)cc1`, in the assay with SF-539, the GI50 was 23.4 µM, the LC50 was > 100 µM and the TGI is 61.7 µM. Further, in the assay on MDA-N, the concentration for 50% growth inhibition (GI50) was 35.5 µM, the CC50 was > 100 µM and the TGI is > 100 µM.

In the case of `COc1ccc(CNc2nc3cc(N)cc(N)c3nc2-c2ccccc2)cc1OC`, in the assay on HCC 2998, the GI50 was 22.9 µM, the LC50 (50% net cell kill) was > 100 µM and the TGI was 56.2 µM. For the same compound, in the assay with SF-539, the GI50 was 20 µM, the 50% lethal concentration (LC50) was > 100 µM and the TGI was 45.7 µM.

For the compound `COc1ccc(Sc2nc3cc(N)cc(N)c3nc2-c2ccccc2)cc1`, in the assay with SF-539, the GI50 was 10 µM, the LC50 is > 100 µM and the TGI was > 100 µM.

Turning to `COc1ccc(CNc2nc3cc(N)cc(N)c3nc2-c2ccccc2)cc1`, in the assay on HCC 2998, halving of growth (GI50) required 21.9 µM, the LC50 (50% net cell kill) was > 100 µM and the TGI is 51.3 µM. Also, in the assay on MDA-N, the GI50 is 14.1 µM, the CC50 is 53.7 µM and the TGI is 27.5 µM.

`COc1cc(OC)cc(Oc2nc3cc(N)cc(N)c3nc2-c2ccccc2)c1`: in the assay with HCC 2998, the GI50 was 2.51 µM and the TGI was 13.8 µM.

Regarding `COc1cc(CNc2nc3cc(N)cc(N)c3nc2-c2ccccc2)cc(OC)c1OC`, in the assay on SF-539, halving of growth (GI50) required 1.35 µM, the LC50 is 26.9 µM and the TGI was 7.94 µM.

In the case of `Nc1cc(N)c2nc(-c3ccccc3)c(NCc3ccc(F)cc3)nc2c1`, in the assay on SF-539, the GI50 was 1.82 µM, the 50% lethal concentration (LC50) is 6.92 µM and the TGI is 3.55 µM.

For the compound `Nc1cc(N)c2nc(-c3ccccc3)c(Sc3ccc(F)cc3)nc2c1`, in the assay on SF-539, the GI50 was 21.4 µM, the LC50 is 75.9 µM and the TGI is 39.8 µM.

The GI50 is the concentration that inhibits growth by half. The term LC50 denotes the concentration that kills 50% of the test population. Lower therefore signals greater toxicity.
